This note sets out measurements from ChEMBL document CHEMBL1821687, “Discovery, synthesis, and biological evaluation of novel SMN protein modulators” (J Med Chem, 2011).

Calls of active or inactive are those of the source. The calls are words filed in the database; no cut-off is given here.

Data set [1] has as its target T1, Luciferin 4-monooxygenase (Luciola lateralis, UniProt Q01158).
T1 sequence (Q01158 whole entry): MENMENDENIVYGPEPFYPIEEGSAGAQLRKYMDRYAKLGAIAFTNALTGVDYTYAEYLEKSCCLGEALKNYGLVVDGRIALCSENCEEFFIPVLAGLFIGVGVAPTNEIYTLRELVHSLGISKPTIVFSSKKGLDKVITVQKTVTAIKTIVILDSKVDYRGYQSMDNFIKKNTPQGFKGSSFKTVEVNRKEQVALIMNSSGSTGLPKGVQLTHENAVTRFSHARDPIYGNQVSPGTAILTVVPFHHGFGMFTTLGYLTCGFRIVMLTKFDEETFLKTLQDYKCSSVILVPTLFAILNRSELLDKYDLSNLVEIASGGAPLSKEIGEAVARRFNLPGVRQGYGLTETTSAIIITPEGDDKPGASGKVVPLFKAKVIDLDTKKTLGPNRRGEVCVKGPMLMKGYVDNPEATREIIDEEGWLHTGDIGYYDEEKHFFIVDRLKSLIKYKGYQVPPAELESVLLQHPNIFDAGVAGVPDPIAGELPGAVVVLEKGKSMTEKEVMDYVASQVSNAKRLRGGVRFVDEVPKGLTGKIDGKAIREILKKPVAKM
As to the kind of experiment: Inhibition of fire fly luciferase. Also noted: species or system Aquatica lateralis.

In data set [2] the test system is Caco-2. As to the kind of experiment: Apparent permeability from apical side to basolateral side of human Caco2 cells at 10 uM. The class given is ADME, cell-based. To be noted: caco-2, 10 µM. In general terms: Caco-2 cells form a polarised layer with tight junctions and transporters.
For data set [3], the system named is Caco-2. As to the kind of experiment: Apparent permeability from basolateral side to apical side of human Caco2 cells at 10 uM. The class given is ADME, cell-based. To be noted: caco-2, 10 µM.
For data set [4], the target named is Survival motor neuron protein (Homo sapiens) (UniProt Q16637). As to the kind of experiment: Activation of SMN expressed in HEK293 cells assessed as rate of induction by SMN2-promotor driven luciferase reporter gene assay relative to basal level. The class given is cell-based. Details: concentration or dose not given beside the values. A digest of the protocol: (§1)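 HEK-293 cells stably carrying the SMN2 reporter construct, kept in DMEM with 10% FCS, glutamax, pyruvate, pen/strep and 200 µg/mL hygromycin, and assayed without hygromycin. 2,000 cells/well were plated and adhered overnight at 37 °C, 5% CO2. Compounds were added as a 7-point titration, 50 µM to 25 nM final, in 0.46% DMSO, for 30–36 h. OneGlo luminescence was normalized to 4.5 mM sodium butyrate (100%) and DMSO (0%).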
Survival motor neuron protein (Homo sapiens), sequence (Q16637 whole entry): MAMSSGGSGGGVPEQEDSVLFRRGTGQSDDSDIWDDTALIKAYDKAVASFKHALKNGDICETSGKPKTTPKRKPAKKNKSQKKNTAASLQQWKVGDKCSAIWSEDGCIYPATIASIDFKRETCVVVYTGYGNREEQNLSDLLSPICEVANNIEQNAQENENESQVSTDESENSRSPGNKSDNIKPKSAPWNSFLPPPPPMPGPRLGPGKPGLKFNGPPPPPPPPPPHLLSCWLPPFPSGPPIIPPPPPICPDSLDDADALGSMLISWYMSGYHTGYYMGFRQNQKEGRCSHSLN
(In a reporter assay the amount or activity of a reporter protein is the signal.)

For data set [5] the target is unchanged. The data set is described as follows: Activation of SMN expressed in HEK293 cells assessed as concentration required to reach 50% of maximum luciferase signal by SMN2-promotor driven luciferase reporter gene assay. Type of data set: cell-based. A digest of the protocol: as §1
Data set [6] has the same target. The data set is described as follows: Activation of SMN expressed in HEK293 cells by SMN2-promotor driven luciferase reporter gene assay. Type of data set: cell-based. An outline of the steps:
as §1

Data set [7] shares this target. The data set is described as follows: Activation of SMN in human fibroblast cells obtained from type 1 SMA patients assessed as increase in SMN protein level by quantitative Western blot method. Type of data set: cell-based. An outline of the steps: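 Type I SMA patient fibroblasts (3813 line) were seeded at 8,000 cells/cm2 24 h before dosing, with medium and compound renewed every 24 h for 72 h. Lysates (10 µg protein/lane) were immunoblotted for SMN (4f11 antibody) and α-tubulin. Band intensity was normalized to tubulin and expressed as fold over the DMSO control.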

A further data set concerns Liver. The data set is described as follows: Half-life in mouse liver microsome at 1 uM. Type of data set: ADME. To be noted: microsomes. Background: Microsomes from liver hold many membrane-bound enzymes, among them those of drug oxidation.
Data set [8] concerns the target Survival motor neuron protein (Homo sapiens) (UniProt Q16637). The data set is described as follows: Activation of SMN in human fibroblast cells obtained from type 1 SMA patients assessed as protein punctuate bodies per 100 nuclei at 37 to 3000 nM. The class given is cell-based. An outline of the steps: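 Type I SMA patient fibroblasts (3813 line) were treated with 37–3000 nM compound for 3 days. Gems were then counted per 100 nuclei.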

Data set [9] in a line: Half-life in human serum. The class given is ADME, cell-free.

`O=C(O)C1CCN(c2nc(-c3ccc(Br)cc3)cs2)CC1`: the IC50 (usually the point on the concentration scale where inhibition reaches its midpoint) in [1] (read-out: IC50) is 1.6 µM. For the same compound, the Papp (commonly a coefficient for how fast a substance crosses the barrier) was determined as 32.6 ×10⁻⁶ cm/s with Caco-2 [2] and 12 ×10⁻⁶ cm/s in the data set on Caco-2 [3]. The Activity is 554% in data set [4] and 4.87 µM in data set [5].
As for `NC(=O)C1CCN(c2nc(-c3ccc(Br)cc3)cs2)CC1`, in [6], the result was Active. Besides, the IC50 entry in [1] is “Not Active”. Moreover, the results for the Activity entry in data set [7], in data set [4] and in data set [5] were “Dose-dependent effect”, 268% and 1.22 µM, respectively. Further, the Papp in the data set on Caco-2 [2] amounted to 30.7 ×10⁻⁶ cm/s; in the data set with Caco-2 [3], 12.1 ×10⁻⁶ cm/s. Further, the t1/2 in the data set on Liver is on record as 12 min.
For the compound `Cc1ccc(-c2cnc(N3CCC(C(N)=O)CC3)s2)cc1`, the IC50 in data set [1] (read-out: IC50) was found to be 6.4 µM. Also, the Activity in [4] was found to be 609%; in data set [5], 0.077 µM. The t1/2 with Liver turned out to be 7 min.
In the case of `NC(=O)C1CCN(c2nnc(-c3ccc4c(c3)OCCCO4)s2)CC1`, the IC50 in [1] (read-out: IC50) was 3.2 µM. The results for the Papp in the data set with Caco-2 [2] and with Caco-2 [3] were 21.2 ×10⁻⁶ cm/s and 51.2 ×10⁻⁶ cm/s, respectively. Further, the figures for the Activity in data set [4] and in data set [5] were 257% and 0.122 µM, respectively. This compound came in with a t1/2 in the data set on Liver above 60 min.
Turning to `NC(=O)C1CCN(c2ncc(-c3ccc4c(c3)OCCCO4)s2)CC1`, the result in data set [8] was inactive. In [1] (read-out: IC50), the IC50 is 3.2 µM. The figures for the Papp in the data set on Caco-2 [2] and in the data set on Caco-2 [3] were 13.1 ×10⁻⁶ cm/s and 9.9 ×10⁻⁶ cm/s, respectively. Further, the Activity in [4] amounted to 370%; in data set [5] it was 0.038 µM. In the data set on Liver, the t1/2 was 30 min.
Turning to `CCCC(=O)[O-].[Na+]` [SODIUM BUTYRATE], in [9], the half-life (in general, the time in which the quantity being followed falls by half) turned out to be 6 min.
